Data: ChEMBL document CHEMBL3243962, “Antileukemic activity of derivatives of 1,2-dimethyl-3,4-bis(hydroxymethyl)-5-phenylpyrrole bis(N-methylcarbamate)” (J Med Chem, 1979)
The source made the active and inactive calls.

Tests used:
[1] = system: Mus musculus; assay: Toxicity in mouse P388 cells allografted CD2F1 mouse assessed as mouse survival at 25 mg/kg, ip of total 9 doses starting 24 hrs post tumor inoculation measured on day 5 of inoculation relative to control; assay type: organism-based; design: dose 25 mg/kg, route intraperitoneal; settings: in vivo
Procedure, shortened: (§1)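 Male CD2F1 mice bearing ip P388 leukemia (6×10^6 cells) were dosed ip with nine daily doses in distilled water–Tween 80 suspension, starting 24 h after inoculation. Survivors per group of 6 were counted on day 5, i.e. 4 days after the first dose. Body-weight change of treated minus control mice was also recorded.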

[2] = system: Mus musculus; assay: Toxicity in mouse P388 cells allografted CD2F1 mouse assessed as body weight loss at 6.25 mg/kg, ip of total 9 doses starting 24 hrs post tumor inoculation measured on day 5 of inoculation relative to control; assay type: organism-based; design: dose 6.25 mg/kg, route intraperitoneal; settings: in vivo
Procedure, shortened: (§2)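 Male CD2F1 mice inoculated ip with 6×10^6 P388 leukemia cells. Compounds given ip as distilled water–Tween 80 suspension, nine daily doses starting 24 h after inoculation; six mice per dose group. Treated-minus-control body-weight change (T − C) and toxicity-day survivors recorded on day 5 (4 days after first dose).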

[3] = system: Mus musculus; assay: Toxicity in mouse P388 cells allografted CD2F1 mouse assessed as mouse survival at 50 mg/kg, ip of total 9 doses starting 24 hrs post tumor inoculation measured on day 5 of inoculation relative to control; assay type: organism-based; design: dose 50 mg/kg, route intraperitoneal; settings: in vivo; procedure, shortened: as §1
[4] = system: Mus musculus; assay: Toxicity in mouse P388 cells allografted CD2F1 mouse assessed as body weight loss at 25 mg/kg, ip of total 9 doses starting 24 hrs post tumor inoculation measured on day 5 of inoculation relative to control; assay type: organism-based; design: dose 25 mg/kg, route intraperitoneal; settings: in vivo; procedure, shortened: as §2
[5] = system: Mus musculus; assay: Toxicity in mouse P388 cells allografted CD2F1 mouse assessed as body weight loss at 12.5 mg/kg, ip of total 9 doses starting 24 hrs post tumor inoculation measured on day 5 of inoculation relative to control; assay type: organism-based; design: dose 12.5 mg/kg, route intraperitoneal; settings: in vivo; procedure, shortened: as §2
[6] = system: Mus musculus; assay: Toxicity in mouse P388 cells allografted CD2F1 mouse assessed as body weight loss at 100 mg/kg, ip of total 9 doses starting 24 hrs post tumor inoculation measured on day 5 of inoculation relative to control; assay type: organism-based; design: dose 100 mg/kg, route intraperitoneal; settings: in vivo; procedure, shortened: as §2
[7] = system: Mus musculus; assay: Toxicity in mouse P388 cells allografted CD2F1 mouse assessed as body weight loss at 50 mg/kg, ip of total 9 doses starting 24 hrs post tumor inoculation measured on day 5 of inoculation relative to control; assay type: organism-based; design: dose 50 mg/kg, route intraperitoneal; settings: in vivo; procedure, shortened: as §2
[8] = system: Mus musculus; assay: Toxicity in mouse P388 cells allografted CD2F1 mouse assessed as mouse survival at 12.5 mg/kg, ip of total 9 doses starting 24 hrs post tumor inoculation measured on day 5 of inoculation relative to control; assay type: organism-based; design: dose 12.5 mg/kg, route intraperitoneal; settings: in vivo; procedure, shortened: as §1
[9] = system: P388; assay: Antitumor activity against mouse P388 cells allografted in CD2F1 mouse assessed as increase in mouse survival at 25 mg/kg, ip of total 9 doses starting 24 hrs post tumor inoculation measured on day 5 of inoculation relative to control; assay type: functional; settings: route intraperitoneal
Procedure, shortened: (§3)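 Male CD2F1 mice inoculated ip with 6×10^6 P388 leukemia cells. Dosing was ip as a suspension in distilled water–Tween 80, nine daily doses starting 24 h after inoculation. Activity was read as median survival time of treated vs control mice (% T/C); % T/C ≥ 120 was considered significant. Groups were 6 mice.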

[10] = system: P388; assay: Antitumor activity against mouse P388 cells allografted in CD2F1 mouse assessed as increase in mouse survival at 12.5 mg/kg, ip of total 9 doses starting 24 hrs post tumor inoculation measured on day 5 of inoculation relative to control; assay type: functional; settings: route intraperitoneal; procedure, shortened: as §3
[11] = system: Mus musculus; assay: Toxicity in mouse P388 cells allografted CD2F1 mouse assessed as mouse survival at 6.25 mg/kg, ip of total 9 doses starting 24 hrs post tumor inoculation measured on day 5 of inoculation relative to control; assay type: organism-based; design: dose 6.25 mg/kg, route intraperitoneal; settings: in vivo; procedure, shortened: as §1
[12] = system: P388; assay: Antitumor activity against mouse P388 cells allografted in CD2F1 mouse assessed as increase in mouse survival at 50 mg/kg, ip of total 9 doses starting 24 hrs post tumor inoculation measured on day 5 of inoculation relative to control; assay type: functional; settings: route intraperitoneal; procedure, shortened: as §3
[13] = system: P388; assay: Antitumor activity against mouse P388 cells allografted in CD2F1 mouse assessed as increase in mouse survival at 6.25 mg/kg, ip of total 9 doses starting 24 hrs post tumor inoculation measured on day 5 of inoculation relative to control; assay type: functional; settings: route intraperitoneal; procedure, shortened: as §3
[14] = system: Proteus vulgaris; assay: Antimicrobial activity against Proteus vulgaris ATCC 6380 at 1 mg after 24 hrs by disk sensitivity assay; assay type: functional, organism-based
Procedure, shortened: (§4)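 Bacteria grown 24 h in trypticase soy broth; 1 mL used to seed a lawn on trypticase soy agar. Sterile 6 mm paper disks carrying 1 mg test compound placed on agar, incubated 24 h at 37 °C, then zone of inhibition around each disk measured.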

[15] = system: Enterobacter cloacae; assay: Antimicrobial activity against Enterobacter cloacae ATCC 23355 at 1 mg after 24 hrs by disk sensitivity assay; assay type: functional, organism-based; procedure, shortened: as §4
[16] = system: Serratia marcescens; assay: Antimicrobial activity against Serratia marcescens ATCC 8100 at 1 mg after 24 hrs by disk sensitivity assay; assay type: functional, organism-based; procedure, shortened: as §4
[17] = system: Staphylococcus epidermidis; assay: Antimicrobial activity against Staphylococcus epidermidis ATCC 12228 at 1 mg after 24 hrs by disk sensitivity assay; assay type: functional, organism-based; procedure, shortened: as §4
[18] = system: Staphylococcus aureus; assay: Antimicrobial activity against Staphylococcus aureus ATCC 25923 at 1 mg after 24 hrs by disk sensitivity assay; assay type: functional, organism-based; procedure, shortened: as §4
[19] = system: Klebsiella pneumoniae; assay: Antimicrobial activity against Klebsiella pneumoniae ATCC 23357 at 1 mg after 24 hrs by disk sensitivity assay; assay type: functional, organism-based; procedure, shortened: as §4
[20] = system: Escherichia coli; assay: Antimicrobial activity against Escherichia coli ATCC 25922 at 1 mg after 24 hrs by disk sensitivity assay; assay type: functional, organism-based; procedure, shortened: as §4
[21] = system: Salmonella typhimurium; assay: Antimicrobial activity against Salmonella typhimurium ATCC 14028 at 1 mg after 24 hrs by disk sensitivity assay; assay type: functional, organism-based; settings: Salmonella enterica subsp. enterica serovar Typhimurium; procedure, shortened: as §4
[22] = system: P388; assay: Antitumor activity against mouse P388 cells allografted in CD2F1 mouse assessed as increase in mouse survival at 100 mg/kg, ip of total 9 doses starting 24 hrs post tumor inoculation measured on day 5 of inoculation relative to control; assay type: functional; settings: route intraperitoneal; procedure, shortened: as §3

Row | Structure (SMILES) | Activity [1] | Activity [2] [g] | Activity [3] | Activity [4] [g] | Activity [5] [g] | Activity [6] [g] | Activity [7] [g] | Activity [8] | T/C [9] [%] | T/C [10] [%] | Activity [11] | T/C [12] [%] | T/C [13] [%] | Activity [17] | Activity [18] | T/C [22] [%] | other results
1 | CNC(=O)OCc1c(COC(=O)NC)c(-c2ccc(Cl)cc2)n(C)c1C | Non-toxic | 3.4 | Non-toxic | 4.4 | 3.2 | 7.5 | 5.7 | Non-toxic | 153 | 155 | Non-toxic | 165 | 155 |  |  |  | 
2 | CNC(=O)OCc1c(COC(=O)NC)c(-c2ccc(C(C)(C)C)cc2)n(C)c1C | Non-toxic | 2 |  | 4 | 3.8 | 4.4 | 5.1 | Non-toxic | 158 | 155 | Non-toxic | 97 | 152 | inactive | inactive |  | Activity [14]: inactive; Activity [15]: inactive; Activity [16]: inactive; Activity [19]: inactive; Activity [20]: inactive; Activity [21]: inactive
3 | CNC(=O)OCc1c(COC(=O)NC)c(-c2ccc(N)cc2)n(C)c1C |  | 0.7 | Non-toxic | 0.4 | 0.1 | 3.5 | 2.5 | Non-toxic | 100 | 98 | Non-toxic | 119 | 92 |  |  | 135 | 
4 | CNC(=O)OCc1c(COC(=O)NC)c(-c2ccc(Cl)c(Cl)c2)n(C)c1C | Non-toxic | 1.7 | Non-toxic | 2.4 | 1.7 | 5.9 | 3.2 | Non-toxic | 148 | 145 | Non-toxic | 163 | 145 | Active |  |  | 
5 | CNC(=O)OCc1c(COC(=O)NC)c(-c2ccc(OC)cc2)n(C)c1C | Non-toxic | 2.4 | Non-toxic | 3.4 | 3.2 | 5.5 | 4.4 | Non-toxic | 145 | 138 | Non-toxic | 152 | 135 | Active | Active | <70 | 
